ChEMBL document CHEMBL1136009, “Novel p53 inactivators with neuroprotective action: syntheses and pharmacological evaluation of 2-imino-2,3,4,5,6,7-hexahydrobenzothiazole and 2-imino-2,3,4,5,6,7-hexahydrobenzoxazole derivatives” (J Med Chem, 2002)
pEC50: −log10 of the molar value.

Legend:
PC-12 [1] = test: Effective concentration to induce 25 % protection of rat PC12 cells from camptothecin-induced cell death; type: functional
Method in brief: (§1)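 PC12 cells grown in RPMI1640 with 10% horse serum and 5% fetal calf serum to 70–80% confluence, seeded at 2.2×10^4 cells/mL, grown 12 h. Pretreated 6 h with compound (100–400 nM, 0.4% DMSO final), then camptothecin 40 μM for 24 h. Live cells read by BCECF AM (5 μM, 45 min) fluorescence, ex 490/em 535 nm. EC25/EC50 from logit plot versus log concentration, n = 3.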

PC-12 [2] = test: Effective concentration to induce 50 % protection of rat PC12 cells from camptothecin-induced cell death; type: functional, cell-based; method in brief: as §1
[3] = Neuronal survival of cells in response to compound (100 nM) addition to camptothecin (5 uM) to rat hippocampal neurons; type: functional, Hippocampus
Method in brief: (§2)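 Primary hippocampal cultures from embryonic day 18 Sprague–Dawley rats, used at 9–10 days in Neurobasal/B-27 medium. Compound added 1 h before the DNA-damaging agent (camptothecin or etoposide); the agents were made as 500× DMSO stocks. Viable neurons (intact neurites, smooth round soma) were counted in premarked fields before treatment and 24 h after. Results are given as percent survival, mean ± SD.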

[4] = Neuronal survival of cells in response to compound (100 nM) addition to etoposide (2.5 uM) to rat hippocampal neurons; type: functional, Hippocampus; method in brief: as §2
[5] = Neuronal survival of cells in response to compound (100 nM) addition to camptothecin (5 uM) to hippocampal neurons; type: functional, Rattus norvegicus, Hippocampus; method in brief: as §2
[6] = Neuronal survival of cells in response to compound (100 nM) addition to etoposide (2.5 uM) to hippocampal neurons; type: functional, Rattus norvegicus, Hippocampus; method in brief: as §2
[7] = Neuroprotective action against glutamate (20 uM) induced cell death in hippocampal neurons; type: functional, Rattus norvegicus, Hippocampus
Method in brief: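 E18 Sprague–Dawley rat hippocampal cultures (9–10 days old) were pretreated with compound (0.04 μM) 1 h before glutamate in Locke's medium; glutamate came from a fresh 200× saline stock. Viable neurons in premarked fields were counted before treatment and 24 h after insult onset, judged by neurite and soma morphology. Results are given as percent survival, mean ± SD.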

N=c1sc2c(n1CC(=O)c1ccc([N+](=O)[O-])cc1)CCCC2
EC25 (PC-12 [1]): 230 nM | pEC50 (PC-12 [2]): 6.39

COc1ccc(C(=O)Cn2c3c(sc2=N)CCCC3)cc1
EC25 (PC-12 [1]): 150 nM | pEC50 (PC-12 [2]): 6.74

Nc1nc2c(s1)CCCC2
EC25 (PC-12 [1]): 855 nM | pEC50 (PC-12 [2]): 5.06

Br.Cc1ccc(C(=O)Cn2c3c(sc2=N)CC(C)CC3)cc1 (configuration not stated)
Survival [3]: 29% | Survival [4]: 60% | EC25 (PC-12 [1]): 100 nM | pEC50 (PC-12 [2]): 6.52

COc1cccc(C(=O)Cn2c3c(sc2=N)CCCC3)c1
EC25 (PC-12 [1]): 340 nM | pEC50 (PC-12 [2]): 6.38

N=c1sc2c(n1CC(=O)c1ccccc1)CCCC2
EC25 (PC-12 [1]): 80 nM | pEC50 (PC-12 [2]): 6.77

CCOC(=O)Cn1c2c(sc1=N)CCCC2
EC25 (PC-12 [1]): 230 nM | pEC50 (PC-12 [2]): 6.23

N=c1sc2c(n1CC(=O)c1ccc(-c3ccccc3)cc1)CCCC2
EC25 (PC-12 [1]): 340 nM | pEC50 (PC-12 [2]): 6.11

COc1ccccc1C(=O)Cn1c2c(sc1=N)CCCC2
EC25 (PC-12 [1]): 250 nM | pEC50 (PC-12 [2]): 6.46

Br.N=c1sc2c(n1Cc1ccccc1)CCCC2
Survival [5]: 61% | Survival [6]: 78% | Survival [7]: 43% | EC25 (PC-12 [1]): 415 nM | pEC50 (PC-12 [2]): 6.13

CCC(=O)Cn1c2c(oc1=N)CCCC2
pEC50 (PC-12 [2]): 6.84

Br.CCC(=O)Cn1c2c(sc1=N)CCCC2
Survival [5]: 65% | Survival [6]: 71% | Survival [7]: 43% | EC25 (PC-12 [1]): 410 nM | pEC50 (PC-12 [2]): 6.24

N=c1sc2c(n1CC(=O)c1ccc(Cl)cc1)CCCC2
EC25 (PC-12 [1]): 120 nM | pEC50 (PC-12 [2]): 6.72

N=c1sc2c(n1CC(=O)c1ccc(F)cc1)CCCC2
EC25 (PC-12 [1]): 300 nM | pEC50 (PC-12 [2]): 6.42

Cc1ccc(C(=O)Cn2c3c(oc2=N)CCCC3)cc1
EC25 (PC-12 [1]): 35 nM | pEC50 (PC-12 [2]): 7.15
